B1: Osa-1-4 twister ribozyme (parent)
chain: CCGCCUAACACUGCCAAUGCCGGUCCCAAGCCCGGAUAAAAGUGGAGGGGGCGG

Variants of: B1
Assay: self-cleavage, relative activity (ratio to wild type); higher = more cleavage; co-transcriptional
Outline: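 A DNA template for a 54-nucleotide Oryza sativa twister ribozyme was synthesised with 97 % wild-type base and 1 % of each other base at the 48 positions downstream of the cleavage site. It was transcribed in vitro for 2 h at 37 °C, allowing co-transcriptional self-cleavage, then reverse-transcribed with a template-switching oligonucleotide, PCR-amplified and deep-sequenced. Cleavage status was scored from reads with or without upstream sequence. Relative activity is fraction cleaved normalised to wild type.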

Variant | self-cleavage
CCGCCUAACACUGCCAAUGCCGGUCGCAAACCCGGAUAAAAGUGGAGGGGGCGG [C26G G30A] | 0.06
CCGCCUAACACUGCCAAUGCCGGUCGCAACCCCGGAUAAAAGUGGAGGGGGCGG [C26G G30C] | 0.05
CCGCCUAACACUGCCAAUGCCGGUCGCAAUCCCGGAUAAAAGUGGAGGGGGCGG [C26G G30U] | 0.03
CCGCCUAACACUGCCAAUGCCGGUCGCAAGCCCAGAUAAAAGUGGAGGGGGCGG [C26G G34A] | 0.18
CCGCCUAACACUGCCAAUGCCGGUCGCAAGCCCCGAUAAAAGUGGAGGGGGCGG [C26G G34C] | 0.08
CCGCCUAACACUGCCAAUGCCGGUCGCAAGCCCUGAUAAAAGUGGAGGGGGCGG [C26G G34U] | 0.08
CCGCCUAACACUGCCAAUGCCGGUCGCAAGCCCGAAUAAAAGUGGAGGGGGCGG [C26G G35A] | 0.08
CCGCCUAACACUGCCAAUGCCGGUCGCAAGCCCGCAUAAAAGUGGAGGGGGCGG [C26G G35C] | 0.07
CCGCCUAACACUGCCAAUGCCGGUCGCAAGCCCGUAUAAAAGUGGAGGGGGCGG [C26G G35U] | 0.09
CCGCCUAACACUGCCAAUGCCGGUCGCAAGCCCGGAUAAAAAUGGAGGGGGCGG [C26G G42A] | 0.08
CCGCCUAACACUGCCAAUGCCGGUCGCAAGCCCGGAUAAAACUGGAGGGGGCGG [C26G G42C] | 0.05
CCGCCUAACACUGCCAAUGCCGGUCGCAAGCCCGGAUAAAAUUGGAGGGGGCGG [C26G G42U] | 0.02
CCGCCUAACACUGCCAAUGCCGGUCGCAAGCCCGGAUAAAAGUAGAGGGGGCGG [C26G G44A] | 0.09
CCGCCUAACACUGCCAAUGCCGGUCGCAAGCCCGGAUAAAAGUCGAGGGGGCGG [C26G G44C] | 0.09
CCGCCUAACACUGCCAAUGCCGGUCGCAAGCCCGGAUAAAAGUUGAGGGGGCGG [C26G G44U] | 0.08
CCGCCUAACACUGCCAAUGCCGGUCGCAAGCCCGGAUAAAAGUGAAGGGGGCGG [C26G G45A] | 0.05
CCGCCUAACACUGCCAAUGCCGGUCGCAAGCCCGGAUAAAAGUGCAGGGGGCGG [C26G G45C] | 0.03
CCGCCUAACACUGCCAAUGCCGGUCGCAAGCCCGGAUAAAAGUGUAGGGGGCGG [C26G G45U] | 0.02
CCGCCUAACACUGCCAAUGCCGGUCGCAAGCCCGGAUAAAAGUGGAAGGGGCGG [C26G G47A] | 0.05
CCGCCUAACACUGCCAAUGCCGGUCGCAAGCCCGGAUAAAAGUGGACGGGGCGG [C26G G47C] | 0.04
CCGCCUAACACUGCCAAUGCCGGUCGCAAGCCCGGAUAAAAGUGGAUGGGGCGG [C26G G47U] | 0.06
CCGCCUAACACUGCCAAUGCCGGUCGCAAGCCCGGAUAAAAGUGGAGAGGGCGG [C26G G48A] | 0.06
CCGCCUAACACUGCCAAUGCCGGUCGCAAGCCCGGAUAAAAGUGGAGCGGGCGG [C26G G48C] | 0.74
CCGCCUAACACUGCCAAUGCCGGUCGCAAGCCCGGAUAAAAGUGGAGUGGGCGG [C26G G48U] | 0.08
CCGCCUAACACUGCCAAUGCCGGUCGCAAGCCCGGAUAAAAGUGGAGGAGGCGG [C26G G49A] | 0.04

Variant | self-cleavage
CCGCCUAACACUGCCAAUGCCGGUCGCAAGCCCGGAUAAAAGUGGAGGCGGCGG [C26G G49C] | 0.03
CCGCCUAACACUGCCAAUGCCGGUCGCAAGCCCGGAUAAAAGUGGAGGUGGCGG [C26G G49U] | 0.04
CCGCCUAACACUGCCAAUGCCGGUCGCAAGCCCGGAUAAAAGUGGAGGGAGCGG [C26G G50A] | 0.1
CCGCCUAACACUGCCAAUGCCGGUCGCAAGCCCGGAUAAAAGUGGAGGGCGCGG [C26G G50C] | 0.09
CCGCCUAACACUGCCAAUGCCGGUCGCAAGCCCGGAUAAAAGUGGAGGGUGCGG [C26G G50U] | 0.09
CCGCCUAACACUGCCAAUGCCGGUCGCAAGCCCGGAUAAAAGUGGAGGGGACGG [C26G G51A] | 0.1
CCGCCUAACACUGCCAAUGCCGGUCGCAAGCCCGGAUAAAAGUGGAGGGGCCGG [C26G G51C] | 0.05
CCGCCUAACACUGCCAAUGCCGGUCGCAAGCCCGGAUAAAAGUGGAGGGGUCGG [C26G G51U] | 0.06
CCGCCUAACACUGCCAAUGCCGGUCGCAAGCCCGGAUAAAAGUGGAGGGGGCAG [C26G G53A] | 0.11
CCGCCUAACACUGCCAAUGCCGGUCGCAAGCCCGGAUAAAAGUGGAGGGGGCCG [C26G G53C] | 0.03
CCGCCUAACACUGCCAAUGCCGGUCGCAAGCCCGGAUAAAAGUGGAGGGGGCUG [C26G G53U] | 0.06
CCGCCUAACACUGCCAAUGCCGGUCGCAAGCCCGGAUAAAAGUGGAGGGGGCGA [C26G G54A] | 0.08
CCGCCUAACACUGCCAAUGCCGGUCGCAAGCCCGGAUAAAAGUGGAGGGGGCGC [C26G G54C] | 0.08
CCGCCUAACACUGCCAAUGCCGGUCGCAAGCCCGGAUAAAAGUGGAGGGGGCGU [C26G G54U] | 0.15
CCGCCUAACACAGCCAAUGCCGGUCGCAAGCCCGGAUAAAAGUGGAGGGGGCGG [C26G U12A] | 0.07
CCGCCUAACACCGCCAAUGCCGGUCGCAAGCCCGGAUAAAAGUGGAGGGGGCGG [C26G U12C] | 0.05
CCGCCUAACACGGCCAAUGCCGGUCGCAAGCCCGGAUAAAAGUGGAGGGGGCGG [C26G U12G] | 0.07
CCGCCUAACACUGCCAAAGCCGGUCGCAAGCCCGGAUAAAAGUGGAGGGGGCGG [C26G U18A] | 0.09
CCGCCUAACACUGCCAACGCCGGUCGCAAGCCCGGAUAAAAGUGGAGGGGGCGG [C26G U18C] | 0.1
CCGCCUAACACUGCCAAGGCCGGUCGCAAGCCCGGAUAAAAGUGGAGGGGGCGG [C26G U18G] | 0.13
CCGCCUAACACUGCCAAUGCCGGACGCAAGCCCGGAUAAAAGUGGAGGGGGCGG [C26G U24A] | 0.04
CCGCCUAACACUGCCAAUGCCGGCCGCAAGCCCGGAUAAAAGUGGAGGGGGCGG [C26G U24C] | 0.04
CCGCCUAACACUGCCAAUGCCGGGCGCAAGCCCGGAUAAAAGUGGAGGGGGCGG [C26G U24G] | 0.02
CCGCCUAACACUGCCAAUGCCGGUCGCAAGCCCGGAAAAAAGUGGAGGGGGCGG [C26G U37A] | 0.09

Source: the RNAGym collection of RNA variant scans (doi:10.1002/anie.201605470)
